Measured values: paper PMC9389373 (RSC Advances, 2022)
pIC50: −log10 of the molar value. Values belong to the molecule of their own block, whether it stands above or below them.

Key:
MCF-7 = assay: MTT cytotoxicity assay, MCF-7; type: cell-based; details: Homo sapiens, MCF7, read-out: IC50, μM MCF-7
Summary of the method: (§1)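 Cells came from the National Cancer Institute, Cairo, and were grown in RPMI-1640 with L-glutamine, 10% FBS and 1% penicillin-streptomycin at 37 °C, 5% CO2. Plated in triplicate in 96-well plates (5 × 10^4 cells). Next day, exposed to test compound at 0.01, 0.1, 1, 10 and 100 μM (48 h stated for MDA-MB-231 and MCF-10A). MTT added for 3 h; absorbance read; viability relative to control; IC50 derived.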

EGFR = EGFR (Homo sapiens, UniProt P00533); assay: EGFR inhibition, ADP-Glo kinase assay; type: biochemical
Chain of EGFR (P00533 25-1210): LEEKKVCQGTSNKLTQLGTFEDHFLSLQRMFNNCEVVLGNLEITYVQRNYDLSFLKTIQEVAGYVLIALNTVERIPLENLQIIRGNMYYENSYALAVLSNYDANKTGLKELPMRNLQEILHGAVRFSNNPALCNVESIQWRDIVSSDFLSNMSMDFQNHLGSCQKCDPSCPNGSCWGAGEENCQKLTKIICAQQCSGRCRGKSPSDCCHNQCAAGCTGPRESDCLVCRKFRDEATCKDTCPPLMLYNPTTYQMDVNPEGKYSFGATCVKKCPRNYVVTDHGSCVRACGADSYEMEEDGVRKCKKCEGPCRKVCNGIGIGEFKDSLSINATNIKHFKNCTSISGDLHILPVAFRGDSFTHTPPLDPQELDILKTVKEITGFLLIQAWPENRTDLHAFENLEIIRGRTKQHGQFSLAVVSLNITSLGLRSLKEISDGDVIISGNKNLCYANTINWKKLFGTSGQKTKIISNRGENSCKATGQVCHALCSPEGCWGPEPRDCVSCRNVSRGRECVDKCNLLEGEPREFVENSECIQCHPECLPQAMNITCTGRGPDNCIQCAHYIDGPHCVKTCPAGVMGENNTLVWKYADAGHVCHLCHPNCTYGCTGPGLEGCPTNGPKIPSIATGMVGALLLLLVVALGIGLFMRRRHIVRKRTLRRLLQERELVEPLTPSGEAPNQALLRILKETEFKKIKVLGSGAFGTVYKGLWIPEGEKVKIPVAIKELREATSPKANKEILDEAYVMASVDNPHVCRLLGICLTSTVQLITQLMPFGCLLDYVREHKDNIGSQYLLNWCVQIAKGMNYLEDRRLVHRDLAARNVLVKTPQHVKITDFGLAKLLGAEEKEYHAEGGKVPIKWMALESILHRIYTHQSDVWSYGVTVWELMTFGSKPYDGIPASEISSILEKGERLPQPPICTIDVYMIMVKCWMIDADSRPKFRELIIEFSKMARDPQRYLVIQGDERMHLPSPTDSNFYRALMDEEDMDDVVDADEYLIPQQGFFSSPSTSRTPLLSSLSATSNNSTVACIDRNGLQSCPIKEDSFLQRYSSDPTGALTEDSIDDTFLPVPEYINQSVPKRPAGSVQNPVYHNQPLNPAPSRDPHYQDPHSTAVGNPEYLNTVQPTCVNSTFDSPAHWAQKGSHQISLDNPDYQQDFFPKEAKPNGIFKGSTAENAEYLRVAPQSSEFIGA

MDA-MB-231 = assay: MTT cytotoxicity assay, MDA-MB-231; type: cell-based; details: read-out: IC50, μM MDA-MB-231, average of three independent trials
Summary of the method: as §1

PARP-1 = PARP-1 (Homo sapiens, UniProt P09874); assay: PARP-1 enzyme inhibition assay; type: biochemical
Chain of PARP-1 (P09874 whole entry): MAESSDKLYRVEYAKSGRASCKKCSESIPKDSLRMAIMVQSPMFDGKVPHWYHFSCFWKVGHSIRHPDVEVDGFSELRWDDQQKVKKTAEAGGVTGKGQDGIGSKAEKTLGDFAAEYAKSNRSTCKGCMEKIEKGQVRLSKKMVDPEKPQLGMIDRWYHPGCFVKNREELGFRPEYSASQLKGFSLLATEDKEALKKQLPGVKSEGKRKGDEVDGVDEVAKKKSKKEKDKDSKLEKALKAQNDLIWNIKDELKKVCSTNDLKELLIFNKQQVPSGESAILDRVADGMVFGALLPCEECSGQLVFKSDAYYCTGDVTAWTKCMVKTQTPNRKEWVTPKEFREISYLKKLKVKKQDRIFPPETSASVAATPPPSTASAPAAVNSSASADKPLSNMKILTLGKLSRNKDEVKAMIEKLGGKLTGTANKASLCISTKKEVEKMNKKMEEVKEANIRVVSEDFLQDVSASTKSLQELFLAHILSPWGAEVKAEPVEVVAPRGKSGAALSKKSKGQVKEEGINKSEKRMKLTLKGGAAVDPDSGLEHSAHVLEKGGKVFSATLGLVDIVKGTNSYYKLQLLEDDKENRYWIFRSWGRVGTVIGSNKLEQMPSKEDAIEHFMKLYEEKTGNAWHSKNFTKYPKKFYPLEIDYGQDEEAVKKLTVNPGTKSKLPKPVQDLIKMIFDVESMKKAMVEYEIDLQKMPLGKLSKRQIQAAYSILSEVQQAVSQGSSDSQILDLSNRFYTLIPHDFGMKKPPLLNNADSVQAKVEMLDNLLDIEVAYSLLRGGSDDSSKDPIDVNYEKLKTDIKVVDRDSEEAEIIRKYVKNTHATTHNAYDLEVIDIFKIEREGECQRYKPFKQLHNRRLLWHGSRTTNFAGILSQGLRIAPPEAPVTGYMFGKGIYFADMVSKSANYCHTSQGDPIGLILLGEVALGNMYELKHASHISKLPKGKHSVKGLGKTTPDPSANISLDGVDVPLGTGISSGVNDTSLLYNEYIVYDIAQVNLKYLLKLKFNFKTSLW

MDA-MB-231 cells [1] = assay: Annexin V/PI staining flow cytometry, apoptosis-necrosis assessment; type: cell-based; details: 8i at 0.12 μM, 48 h
Summary of the method: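 MDA-MB-231 cells seeded overnight in 6-well plates (3–5 × 10^5 cells/well), then exposed to test compound for 48 h. Stained 30 min in the dark in Annexin binding buffer (25 mM CaCl2, 1.4 M NaCl, 0.1 M Hepes/NaOH, pH 7.4) with Annexin V-FITC (1:100) and PI (10 μg mL−1). Analysed by flow cytometry: Q1 necrosis, Q2 late apoptosis, Q4 early apoptosis.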

MDA-MB-231 cells [2] = assay: DNA-aided cell cycle analysis by flow cytometry; type: cell-based; details: 8i at 0.12 μM, 48 h; control 9.83%
MCF-10A = assay: MTT cytotoxicity assay, normal breast cells MCF-10A; type: cell-based; details: Homo sapiens
Summary of the method: as §1

MDA-MB-231 cells [3] = assay: RT-PCR gene expression of apoptosis-related genes; type: cell-based; details: 8i at 0.12 μM, 48 h, untreated control = 1
[4] = five concentrations, sigmoidal nonlinear regression

Compound: O=C(COc1ccc(C2=Nn3c(nnc3-c3ccccc3)SC2)cc1)NCCNC(=O)COc1ccc(C2=Nn3c(nnc3-c3ccccc3)SC2)cc1 [8a, N,N′-(Ethane-1,2-diyl)bis(2-(4-(3-phenyl-7H-[1,2,4]triazolo[3,4-b][1,3,4]thiadiazin-6-yl)phenoxy)acetamide)]
IC50 (MCF-7): ≥ 50 µM

Compound: O=C(COc1ccc(C2=Nn3c(Cc4ccccc4)nnc3SC2)cc1)NCCNC(=O)COc1ccc(C2=Nn3c(Cc4ccccc4)nnc3SC2)cc1 [8b, N,N′-(Ethane-1,2-diyl)bis(2-(4-(3-benzyl-7H-[1,2,4]triazolo[3,4-b][1,3,4]thiadiazin-6-yl)phenoxy)acetamide)]
IC50 (MCF-7): 26.1 µM

Compound: O=C(COc1ccccc1C1=Nn2c(nnc2-c2ccccc2)SC1)NCCNC(=O)COc1ccccc1C1=Nn2c(nnc2-c2ccccc2)SC1 [8c, N,N′-(Ethane-1,2-diyl)bis(2-(2-(3-phenyl-7H-[1,2,4]triazolo[3,4-b][1,3,4]thiadiazin-6-yl)phenoxy)acetamide)]
IC50 (MCF-7): 16.1 µM

pIC50 (EGFR): 6.91
IC50, nM EGFR (EGFR; [4]): poor inhibitory activities
pIC50 (PARP-1): 7.70
IC50, nM PARP-1 (PARP-1; [4]): poor inhibitory activities
Compound: Cc1nnc2n1N=C(c1ccccc1OCC(=O)NCCNC(=O)COc1ccccc1C1=Nn3c(C)nnc3SC1)CS2 [8d, N,N′-(Ethane-1,2-diyl)bis(2-(2-(3-methyl-7H-[1,2,4]triazolo[3,4-b][1,3,4]thiadiazin-6-yl)phenoxy)acetamide)]
IC50 (MDA-MB-231): 0.421 µM
IC50 (MCF-7): 2.14 µM

Compound: O=C(COc1ccc(C2=Nn3c(nnc3-c3ccccc3)SC2)cc1)NCCCNC(=O)COc1ccc(C2=Nn3c(nnc3-c3ccccc3)SC2)cc1 [8e, N,N′-(Propane-1,3-diyl)bis(2-(4-(3-phenyl-7H-[1,2,4]triazolo[3,4-b][1,3,4]thiadiazin-6-yl)phenoxy)acetamide)]
IC50 (MCF-7): 12.7 µM

Compound: Cc1nnc2n1N=C(c1ccc(OCC(=O)NCCCNC(=O)COc3ccc(C4=Nn5c(C)nnc5SC4)cc3)cc1)CS2 [8f, N,N′-(Propane-1,3-diyl)bis(2-(4-(3-methyl-7H-[1,2,4]triazolo[3,4-b][1,3,4]thiadiazin-6-yl)phenoxy)acetamide)]
IC50 (MCF-7): 7.12 µM

Compound: O=C(COc1ccccc1C1=Nn2c(nnc2-c2ccccc2)SC1)NCCCNC(=O)COc1ccccc1C1=Nn2c(nnc2-c2ccccc2)SC1 [8g, N,N′-(Propane-1,3-diyl)bis(2-(2-(3-phenyl-7H-[1,2,4]triazolo[3,4-b][1,3,4]thiadiazin-6-yl)phenoxy)acetamide)]
IC50 (MCF-7): 11.2 µM

Compound: O=C(COc1ccccc1C1=Nn2c(Cc3ccccc3)nnc2SC1)NCCCNC(=O)COc1ccccc1C1=Nn2c(Cc3ccccc3)nnc2SC1 [8h, N,N′-(Propane-1,3-diyl)bis(2-(2-(3-benzyl-7H-[1,2,4]triazolo[3,4-b][1,3,4]thiadiazin-6-yl)phenoxy)acetamide)]
IC50 (MDA-MB-231): ≥ 50 µM
IC50 (MCF-7): 21.1 µM

Compound: Cc1nnc2n1N=C(c1ccccc1OCC(=O)NCCCNC(=O)COc1ccccc1C1=Nn3c(C)nnc3SC1)CS2 [8i, N,N′-(Propane-1,3-diyl)bis(2-(2-(3-methyl-7H-[1,2,4]triazolo[3,4-b][1,3,4]thiadiazin-6-yl)phenoxy)acetamide)]
pIC50 (EGFR): 7.19
necrosis, fold compared to control (MDA-MB-231 cells [1]): 3.14 fold
total apoptosis, fold compared to control (MDA-MB-231 cells [1]): 38 fold
late apoptosis (Q2) (MDA-MB-231 cells [1]; control 0.18%): 19.51%
early apoptosis (Q4) (MDA-MB-231 cells [1]; control 0.63%): 11.23%
total apoptotic cell death (MDA-MB-231 cells [1]; control 0.81%): 30.74%
necrosis (Q1) (MDA-MB-231 cells [1]; control 1.3%): 4.08%
cell population at G2/M (MDA-MB-231 cells [2]): 24.04%
IC50 (MCF-7): 1.31 µM
pIC50 (MCF-10A; 48 h, read-out: IC50 MCF-10A): 4.28
inhibition at 100 µM (MCF-10A; read-out: cell inhibition): ~90%
Bcl-2 gene level, fold change (MDA-MB-231 cells [3]; decrease): 0.35 fold
Bax gene level, fold change (MDA-MB-231 cells [3]; increase): 4.46 fold
P53 gene level, fold change (MDA-MB-231 cells [3]; increase): 4.8 fold
caspase-3 gene level, fold change (MDA-MB-231 cells [3]; increase): 3.9 fold
caspase-8 gene level, fold change (MDA-MB-231 cells [3]; increase): 6.36 fold
caspase-9 gene level, fold change (MDA-MB-231 cells [3]; increase): 2.9 fold

Compound: O=C(COc1ccc(C2=Nn3c(nnc3-c3ccccc3)SC2)cc1)NCCCCNC(=O)COc1ccc(C2=Nn3c(nnc3-c3ccccc3)SC2)cc1 [8j, N,N′-(Butane-1,4-diyl)bis(2-(4-(3-phenyl-7H-[1,2,4]triazolo[3,4-b][1,3,4]thiadiazin-6-yl)phenoxy)acetamide)]
IC50 (MCF-7): 14.9 µM

Compound: O=C(COc1ccccc1C1=Nn2c(nnc2-c2ccccc2)SC1)NCCCCNC(=O)COc1ccccc1C1=Nn2c(nnc2-c2ccccc2)SC1 [8k, N,N′-(Butane-1,4-diyl)bis(2-(2-(3-phenyl-7H-[1,2,4]triazolo[3,4-b][1,3,4]thiadiazin-6-yl)phenoxy)acetamide)]
IC50 (MCF-7): 13.1 µM

pIC50 (EGFR): 7.10
pIC50 (PARP-1): 8.16
Compound: O=C(COc1ccccc1C1=Nn2cnnc2SC1)NCCCCNC(=O)COc1ccccc1C1=Nn2cnnc2SC1 [8l, N,N′-(Butane-1,4-diyl)bis(2-(2-(7H-[1,2,4]triazolo[3,4-b][1,3,4]thiadiazin-6-yl)phenoxy)-acetamide)]
IC50 (MCF-7): 5.31 µM

Compound: O=C(COc1ccc(-c2cnc3ccccc3n2)cc1)NCCNC(=O)COc1ccc(-c2cnc3ccccc3n2)cc1 [10a, N,N′-(Ethane-1,2-diyl)bis(2-(4-(quinoxalin-2-yl)phenoxy)acetamide)]
IC50 (MDA-MB-231): ≥ 50 µM
IC50 (MCF-7): 32 µM

Compound: Cc1cc2ncc(-c3ccc(OCC(=O)NCCNC(=O)COc4ccc(-c5cnc6cc(C)c(C)cc6n5)cc4)cc3)nc2cc1C [10b, N,N′-(Ethane-1,2-diyl)bis(2-(4-(6,7-dimethylquinoxalin-2-yl)phenoxy)acetamide)]
IC50 (MCF-7): ≥ 50 µM

Compound: O=C(COc1ccccc1-c1cnc2ccccc2n1)NCCNC(=O)COc1ccccc1-c1cnc2ccccc2n1 [10c, N,N′-(Ethane-1,2-diyl)bis(2-(2-(quinoxalin-2-yl)phenoxy)acetamide)]
IC50 (MCF-7): 7.61 µM

Compound: O=C(COc1ccc(-c2cnc3ccccc3n2)cc1)NCCCNC(=O)COc1ccc(-c2cnc3ccccc3n2)cc1 [10d, N,N′-(Propane-1,3-diyl)bis(2-(4-(quinoxalin-2-yl)phenoxy)acetamide)]
IC50 (MDA-MB-231): ≥ 50 µM
IC50 (MCF-7): 23.2 µM

Compound: Cc1cc2ncc(-c3ccccc3OCC(=O)NCCCCNC(=O)COc3ccccc3-c3cnc4cc(C)c(C)cc4n3)nc2cc1C [10e, N,N′-(Butane-1,4-diyl)bis(2-(2-(6,7-dimethylquinoxalin-2-yl)phenoxy)acetamide)]
IC50 (MCF-7): 31.2 µM

Compound: C#Cc1cccc(Nc2ncnc3cc(OCCOC)c(OCCOC)cc23)c1 [Erlotinib, reference compound]
IC50 (MCF-7): 0.32 µM
